# In ChEMBL document CHEMBL1158762, “Antineoplastic agents. 534. isolation and structure of sansevistatins 1 and 2 from the African Sansevieria ehrenbergii” (2005):
# Activity calls are given as the source filed them. No cut-off for these calls is given here.
# Experiments:
# [1] = tested on: Enterobacter cloacae; test: Antimicrobial activity against Enterobacter cloacae at 64 ug/mL by broth micro dilution assay; assay type: functional, organism-based
# [2] = tested on: Streptococcus pneumoniae; test: Antimicrobial activity against Streptococcus pneumoniae ATCC 6303 at 64 ug/mL by broth micro dilution assay; assay type: functional, organism-based
# [3] = tested on: P388; test: Growth inhibition of mouse P388 cells after 48 hrs; assay type: functional; conditions: P388, 48 h, read-out: ED50 (the source's name)
# How it was run: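 Murine P388 leukemia cells were preincubated 24 h in Fisher medium with 10% horse serum, then exposed to serial compound dilutions for 48 h. Cells were counted on an electronic particle counter, and ED50 for growth inhibition was calculated from the counts.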
# [4] = tested on: Micrococcus luteus; test: Antimicrobial activity against Micrococcus luteus presque Isle 456 at 64 ug/mL by broth micro dilution assay; assay type: functional, organism-based
# [5] = tested on: Cryptococcus neoformans; test: Antimicrobial activity against Cryptococcus neoformans ATCC 90112 by broth micro dilution assay; assay type: functional
# [6] = tested on: Staphylococcus aureus; test: Antimicrobial activity against Staphylococcus aureus at 64 ug/mL by broth micro dilution assay; assay type: functional, organism-based
# [7] = tested on: BXPC-3; test: Growth inhibition of humanBxPC3 cells after 48 hrs; assay type: functional; conditions: Homo sapiens, BXPC-3, 48 h
# How it was run: (§1)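 NCI sulforhodamine B assay. Cells in RPMI1640 with 5% fetal bovine serum were seeded and incubated 24 h, then exposed to serial dilutions for 48 h. Plates were TCA-fixed, SRB-stained and read for optical density. GI50 is the concentration giving 50% reduction in net protein increase, calculated from OD data.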
# [8] = tested on: Neisseria gonorrhoeae; test: Antimicrobial activity against Neisseria gonorrhoeae at 64 ug/mL by broth micro dilution assay; assay type: functional, organism-based
# [9] = tested on: KM-20L2; test: Growth inhibition of human KM20L2 cells after 48 hrs; assay type: functional; conditions: KM-20L2, 48 h; how it was run: as §1
# [10] = tested on: DU-145; test: Growth inhibition of human DU145 cells after 48 hrs; assay type: functional; conditions: DU-145, 48 h; how it was run: as §1
# [11] = tested on: MCF7; test: Growth inhibition of human MCF7 cells after 48 hrs; assay type: functional; conditions: MCF7, 48 h; how it was run: as §1
# [12] = tested on: Enterococcus faecalis; test: Antimicrobial activity against Enterococcus faecalis at 64 ug/mL by broth micro dilution assay; assay type: functional, organism-based
# [13] = tested on: Candida albicans; test: Antimicrobial activity against Candida albicans ATCC 90028 by broth micro dilution assay; assay type: functional
# [14] = tested on: SF-268; test: Growth inhibition of human SF268 cells after 48 hrs; assay type: functional; conditions: SF-268, 48 h; how it was run: as §1
# [15] = tested on: Stenotrophomonas maltophilia; test: Antimicrobial activity against Stenotrophomonas maltophilia at 64 ug/mL by broth micro dilution assay; assay type: functional, organism-based
# [16] = tested on: NCI-H460; test: Growth inhibition of human NCI-H460 cells after 48 hrs; assay type: functional; conditions: NCI-H460, 48 h; how it was run: as §1
# [17] = tested on: Escherichia coli; test: Antimicrobial activity against Escherichia coli at 64 ug/mL by broth micro dilution assay; assay type: functional, organism-based
# [18] = tested on: Streptococcus pneumoniae; test: Antimicrobial activity against Streptococcus pneumoniae ATCC 6303 by broth micro dilution assay; assay type: functional
# [19] = tested on: Micrococcus luteus; test: Antimicrobial activity against Micrococcus luteus presque Isle 456 by broth micro dilution assay; assay type: functional
# How it was run: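 NCCLS broth microdilution. Compounds reconstituted in a small volume of sterile DMSO and diluted in the appropriate medium immediately before testing. MIC read as the lowest concentration giving no visible growth (optically clear). Assays repeated on separate days.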
# [20] = tested on: Candida albicans; test: Antimicrobial activity against Candida albicans ATCC 90028 at 64 ug/mL by broth micro dilution assay; assay type: functional, organism-based
# [21] = tested on: Cryptococcus neoformans; test: Antimicrobial activity against Cryptococcus neoformans ATCC 90112 at 64 ug/mL by broth micro dilution assay; assay type: functional, organism-based
SMILES,Activity [1],Activity [2],EC50 [3] [µg/mL],Activity [4],MIC [5] [µg/mL],Activity [6],GI50 [7] [µg/mL],Activity [8],GI50 [9] [µg/mL],GI50 [10] [µg/mL],GI50 [11] [µg/mL],Activity [12],MIC [13] [µg/mL],GI50 [14] [µg/mL],Activity [15],GI50 [16] [µg/mL],Activity [17],MIC [18] [µg/mL],also measured
C[C@@H]1CC[C@@]2(OC1)O[C@H]1C[C@H]3[C@@H]4CC=C5C[C@@H](O[C@@H]6O[C@H](CO)[C@@H](O[C@@H]7OC[C@@H](O)[C@H](O)[C@H]7O)[C@H](O)[C@H]6O[C@@H]6O[C@@H](C)[C@H](O)[C@@H](O)[C@H]6O)CC[C@]5(C)[C@H]4CC[C@]3(C)[C@H]1[C@@H]2C,inactive,inactive,2.6,inactive,2,inactive,1.7,inactive,0.5,1.1,1.4,inactive,4,1.3,inactive,1.2,inactive,,
C[C@@H]1CC[C@@]2(OC1)O[C@H]1C[C@H]3[C@@H]4CC=C5C[C@@H](O[C@@H]6O[C@H](CO)[C@@H](O[C@@H]7O[C@@H](C)[C@H](O)[C@@H](O)[C@H]7O)[C@H](O)[C@H]6O[C@@H]6O[C@@H](C)[C@H](O)[C@@H](O)[C@H]6O)CC[C@]5(C)[C@H]4CC[C@]3(C)[C@H]1[C@@H]2C [DIOSCIN],inactive,,1.5,,1,inactive,1.1,inactive,1.6,1.6,1.6,inactive,2,1.2,inactive,1.6,inactive,32,MIC [19]: 4 µg/mL
C[C@@H]1CC[C@@]2(OC1)O[C@H]1C[C@H]3[C@@H]4CC=C5C[C@@H](O)CC[C@]5(C)[C@H]4CC[C@]3(C)[C@H]1[C@@H]2C [DISOGENIN],inactive,inactive,4.3,,,inactive,> 10,inactive,> 10,8.5,> 10,inactive,,> 10,inactive,> 10,inactive,,Activity [20]: inactive; MIC [19]: 32 µg/mL; Activity [21]: inactive
C[C@@H]1CC[C@@]2(OC1)O[C@H]1C[C@H]3[C@@H]4CC=C5C[C@@H](O[C@@H]6O[C@H](CO)[C@@H](O)[C@H](O)[C@H]6O[C@@H]6O[C@@H](C)[C@H](O)[C@@H](O)[C@H]6O)CC[C@]5(C)[C@H]4CC[C@]3(C)[C@H]1[C@@H]2C [OPHIOPOGONIN C],inactive,,1.5,inactive,1,inactive,1.8,inactive,1.7,1.6,2,inactive,2,1.8,inactive,1.8,inactive,16,
C[C@@H]1CC[C@@]2(OC1)O[C@H]1C[C@H]3[C@@H]4[C@H](O)C=C5C[C@@H](O[C@@H]6O[C@H](CO)[C@@H](O)[C@H](O)[C@H]6O[C@@H]6O[C@@H](C)[C@H](O)[C@@H](O)[C@H]6O)CC[C@]5(C)[C@H]4CC[C@]3(C)[C@H]1[C@@H]2C [SANSEVIERIN A],inactive,inactive,> 10,inactive,64,inactive,> 10,inactive,> 10,> 10,> 10,inactive,64,> 10,inactive,> 10,inactive,,
C=C1CC[C@@]2(OC1)O[C@H]1C[C@H]3[C@@H]4CC=C5C[C@@H](O[C@@H]6O[C@H](CO)[C@@H](O[C@@H]7O[C@@H](C)[C@H](O)[C@@H](O)[C@H]7O)[C@H](O)[C@H]6O[C@@H]6O[C@@H](C)[C@H](O)[C@@H](O)[C@H]6O)CC[C@]5(C)[C@H]4CC[C@]3(C)[C@H]1[C@@H]2C [SANSEVISTATIN 1],inactive,inactive,1.6,inactive,1,inactive,1.1,inactive,0.47,1,1.1,inactive,2,1.3,inactive,0.43,inactive,,
C[C@@H]1CC[C@@]2(OC1)O[C@H]1C[C@H]3[C@@H]4CC=C5C[C@@H](O[C@@H]6O[C@H](CO)[C@@H](O[C@@H]7OC[C@H](O)[C@H](O)[C@H]7O)[C@H](O)[C@H]6O[C@@H]6O[C@@H](C)[C@H](O)[C@@H](O)[C@H]6O)CC[C@]5(C)[C@H]4CC[C@]3(C)[C@H]1[C@@H]2C [SANSEVISTATIN 2],inactive,,1.7,inactive,1,inactive,0.93,inactive,0.22,0.42,0.62,inactive,,0.68,inactive,0.26,inactive,32,Activity [20]: inactive
